Measured values: ChEMBL document CHEMBL2016445, “Discovery of a novel class of potent and orally bioavailable sphingosine 1-phosphate receptor 1 antagonists” (J Med Chem, 2012)

Legend:
[1] = biological target: T1, Sphingosine 1-phosphate receptor 1 (Homo sapiens, UniProt P21453); test: Antagonist activity at S1P1 receptor expressed in HEK293 cells assessed as inhibition of S1P-induced cAMP response after 90 mins by spectrophotometry; assay type: functional, cell-based
[2] = biological target: T1, Sphingosine 1-phosphate receptor 1; test: Antagonist activity at S1P1 receptor expressed in HEK293 cells assessed as inhibition of S1P-induced tango beta-arrestin recruitment preincubated for 30 mins prior S1P addition measured after 16 to 18 hrs by luciferase reporter gene assay; assay type: functional, cell-based
[3] = biological target: Sphingosine 1-phosphate receptor 2 (Homo sapiens, UniProt O95136); test: Antagonist activity at S1P2 receptor expressed in HEK293 cells assessed as inhibition of S1P-induced tango beta-arrestin recruitment preincubated for 30 mins prior S1P addition measured after 16 to 18 hrs by luciferase reporter gene assay; assay type: functional, cell-based
[4] = biological target: Sphingosine 1-phosphate receptor 3 (Homo sapiens, UniProt Q99500); test: Antagonist activity at S1P3 receptor expressed in HEK293 cells assessed as inhibition of S1P-induced tango beta-arrestin recruitment preincubated for 30 mins prior S1P addition measured after 16 to 18 hrs by luciferase reporter gene assay; assay type: functional, cell-based
[5] = Drug uptake in nu/nu homozygous mouse plasma at 100 mg/kg, po as a suspension in 10% NMP/corn oil after 4 hrs by HPLC/MS/MS analysis; assay type: ADME, organism-based; set-up: dose 100 mg/kg, route oral
Method in brief: (§1)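 Female Nu/Nu mice (~8 wk, 20-22 g) given a single 100 mpk oral dose at 10 mL/kg. Vehicles: 10% EtOH/45% or 40% PEG400/water + 1 molar equiv HCl, 10% EtOH/40% PEG400/20% Captisol + HCl, or 10% NMP/90% corn oil. Heparinized blood collected 1 and 4 h post-dose; plasma analysed by HPLC/MS/MS.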

[6] = Drug uptake in nu/nu homozygous mouse plasma at 100 mg/kg, po as a suspension in 10% NMP/corn oil after 24 hrs by HPLC/MS/MS analysis; assay type: ADME, organism-based; set-up: dose 100 mg/kg, route oral
Cytochrome P450 2C9 = Cytochrome P450 2C9 (Homo sapiens, UniProt P11712); test: Inhibition of human CYP2C9 using tolbutamide as substrate by LC/MS/MS analysis; assay type: ADME
Method in brief: (§2)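 Pooled human liver microsomes in 100 mM potassium phosphate, pH 7.4, at 37 °C with 1000 µM NADPH for 15 min. Microsomes 0.15 mg/mL for CYP2C9 and CYP2D6, 0.25 mg/mL for CYP3A4. Inhibitor tested at six concentrations (0.2–50 µM). Reactions quenched with acetonitrile; metabolite measured by LC/MS/MS; IC50 from 4-parameter sigmoidal fit.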

Cytochrome P450 2D6 = Cytochrome P450 2D6 (Homo sapiens, UniProt P10635); test: Inhibition of human CYP2D6 using bufuralol as substrate by LC/MS/MS analysis; assay type: ADME; method in brief: as §2
Cytochrome P450 3A4 = Cytochrome P450 3A4 (Homo sapiens, UniProt P08684); test: Inhibition of human CYP3A4 using testosterone as substrate by LC/MS/MS analysis; assay type: ADME; method in brief: as §2
[7] = Antitumor activity against human MDA-MB-231T cells xenografted in athymic nude mouse assessed as tumor growth inhibition at 100 mg/kg, po qd for 14 days post implantation measured for 14 days; assay type: functional; conditions: 336 h, read-out: TGI
Method in brief: (§3)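 MDA-MB-231T cells grown in DMEM with 10% FBS. 1 x 10⁶ cells in ice-cold HBSS implanted into the mammary fat pad of female athymic nude (NCr) mice, 5-8 wk. Daily oral dosing at 10 mL/kg, solutions made fresh daily. Tumor weight measured twice weekly; TGI calculated against vehicle and staging-day weights; 2-tailed t-test, p<0.05.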

[8] = Metabolic stability of the compound in mouse liver microsomes assessed as compound oxidation measuring disappearance of compound at 15 uM after 30 mins by LC/MS/MS analysis; assay type: ADME, Microsome; conditions: read-out: Drug degradation
Method in brief: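 Incubated in duplicate for 30 min at 37 °C: 15 µM compound, 0.15% DMSO, 0.5 mg/mL mouse liver microsomes, 1 mM NADPH, 100 mM potassium phosphate pH 7.4. Stopped with acetonitrile containing 0.1% formic acid. Parent remaining measured by LC/MS/MS; disappearance calculated relative to no-NADPH controls.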

[9] = Antitumor activity against human MDA-MB-231T cells xenografted in athymic nude mouse assessed as tumor growth inhibition at 300 mg/kg, po qd for 14 days post implantation measured for 14 days; assay type: functional; conditions: 336 h, read-out: TGI; method in brief: as §3
Mus musculus = test: Toxicity in athymic nude mouse xenografted with human MDA-MB-231T cells assessed as body weight loss at 300 mg/kg, po qd for 14 days post implantation measured for 14 days; assay type: organism-based; set-up: dose 300 mg/kg, route oral; conditions: in vivo, 336 h
Method in brief: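 Female NCr athymic nude mice bearing mammary fat pad MDA-MB-231T tumors (1 x 10⁶ cells). Dosed orally once daily at 10 mL/kg from fresh solutions. Body weights recorded daily; clinical signs and survival monitored daily.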

[10] = Drug uptake in nu/nu homozygous mouse plasma at 100 mg/kg, po as a solution in 10% EtOH/45% PEG400/water + 1:1 HCl after 1 hr by HPLC/MS/MS analysis; assay type: ADME, organism-based; set-up: dose 100 mg/kg, route oral; method in brief: as §1
[11] = Drug uptake in nu/nu homozygous mouse plasma at 100 mg/kg, po as a solution in 10% EtOH/45% PEG400/water + 1:1 HCl after 4 hrs by HPLC/MS/MS analysis; assay type: ADME, organism-based; set-up: dose 100 mg/kg, route oral; method in brief: as §1
[12] = Drug uptake in nu/nu homozygous mouse plasma at 100 mg/kg, po as a solution in 10% EtOH/40% PEG400/water + 1:1 HCl after 1 hr by HPLC/MS/MS analysis; assay type: ADME, organism-based; set-up: dose 100 mg/kg, route oral; method in brief: as §1
[13] = Drug uptake in nu/nu homozygous mouse plasma at 100 mg/kg, po as a solution in 10% EtOH/40% PEG400/water + 1:1 HCl after 4 hrs by HPLC/MS/MS analysis; assay type: ADME, organism-based; set-up: dose 100 mg/kg, route oral; method in brief: as §1

Cytochrome P450 2C9, sequence (P11712 whole entry): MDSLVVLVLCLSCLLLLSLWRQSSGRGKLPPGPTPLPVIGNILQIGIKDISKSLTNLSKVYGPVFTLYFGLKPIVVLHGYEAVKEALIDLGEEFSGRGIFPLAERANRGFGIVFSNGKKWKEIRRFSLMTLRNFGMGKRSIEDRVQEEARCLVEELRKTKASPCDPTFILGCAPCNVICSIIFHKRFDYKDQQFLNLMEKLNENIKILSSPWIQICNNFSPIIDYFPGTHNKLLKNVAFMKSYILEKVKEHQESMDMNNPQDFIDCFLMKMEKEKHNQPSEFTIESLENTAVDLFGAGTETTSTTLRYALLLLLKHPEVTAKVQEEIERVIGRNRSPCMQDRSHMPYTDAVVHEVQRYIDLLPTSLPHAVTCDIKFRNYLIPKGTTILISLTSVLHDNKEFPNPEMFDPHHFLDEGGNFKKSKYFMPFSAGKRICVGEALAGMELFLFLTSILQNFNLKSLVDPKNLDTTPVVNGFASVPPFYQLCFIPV
Cytochrome P450 3A4, sequence (P08684 whole entry): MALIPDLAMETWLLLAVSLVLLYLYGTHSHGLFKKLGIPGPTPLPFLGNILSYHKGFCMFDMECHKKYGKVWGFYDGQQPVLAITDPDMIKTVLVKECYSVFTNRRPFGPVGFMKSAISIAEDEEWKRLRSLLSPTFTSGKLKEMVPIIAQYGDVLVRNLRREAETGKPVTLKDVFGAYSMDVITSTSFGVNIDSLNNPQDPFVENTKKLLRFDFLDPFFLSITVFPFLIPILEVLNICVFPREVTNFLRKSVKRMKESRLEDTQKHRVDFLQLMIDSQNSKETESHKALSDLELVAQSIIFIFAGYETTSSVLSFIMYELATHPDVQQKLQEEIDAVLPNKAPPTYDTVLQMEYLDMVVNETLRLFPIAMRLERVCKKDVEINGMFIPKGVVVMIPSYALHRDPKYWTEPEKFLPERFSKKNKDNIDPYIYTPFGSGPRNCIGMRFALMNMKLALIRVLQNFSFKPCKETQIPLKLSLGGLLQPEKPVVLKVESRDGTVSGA
Sphingosine 1-phosphate receptor 2, sequence (O95136 whole entry): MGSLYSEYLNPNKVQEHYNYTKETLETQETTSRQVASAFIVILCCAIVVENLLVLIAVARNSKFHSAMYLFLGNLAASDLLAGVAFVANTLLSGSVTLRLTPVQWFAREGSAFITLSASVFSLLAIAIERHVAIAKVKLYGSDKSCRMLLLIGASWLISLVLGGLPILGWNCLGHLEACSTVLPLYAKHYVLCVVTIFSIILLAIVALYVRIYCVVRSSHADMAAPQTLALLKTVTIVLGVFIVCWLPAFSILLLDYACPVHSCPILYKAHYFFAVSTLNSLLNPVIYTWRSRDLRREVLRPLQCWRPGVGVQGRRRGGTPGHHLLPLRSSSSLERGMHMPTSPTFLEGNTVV
T1 sequence (P21453 whole entry): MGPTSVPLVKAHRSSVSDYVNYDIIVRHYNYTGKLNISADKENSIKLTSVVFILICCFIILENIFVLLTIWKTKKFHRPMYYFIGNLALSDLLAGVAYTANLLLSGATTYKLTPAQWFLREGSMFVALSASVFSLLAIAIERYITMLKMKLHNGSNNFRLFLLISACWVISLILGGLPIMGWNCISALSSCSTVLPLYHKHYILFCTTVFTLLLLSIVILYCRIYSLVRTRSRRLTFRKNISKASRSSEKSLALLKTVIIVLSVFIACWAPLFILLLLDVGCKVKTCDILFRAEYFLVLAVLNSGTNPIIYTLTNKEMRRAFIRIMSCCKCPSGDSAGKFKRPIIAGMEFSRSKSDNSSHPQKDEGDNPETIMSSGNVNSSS
Sphingosine 1-phosphate receptor 3, sequence (Q99500 whole entry): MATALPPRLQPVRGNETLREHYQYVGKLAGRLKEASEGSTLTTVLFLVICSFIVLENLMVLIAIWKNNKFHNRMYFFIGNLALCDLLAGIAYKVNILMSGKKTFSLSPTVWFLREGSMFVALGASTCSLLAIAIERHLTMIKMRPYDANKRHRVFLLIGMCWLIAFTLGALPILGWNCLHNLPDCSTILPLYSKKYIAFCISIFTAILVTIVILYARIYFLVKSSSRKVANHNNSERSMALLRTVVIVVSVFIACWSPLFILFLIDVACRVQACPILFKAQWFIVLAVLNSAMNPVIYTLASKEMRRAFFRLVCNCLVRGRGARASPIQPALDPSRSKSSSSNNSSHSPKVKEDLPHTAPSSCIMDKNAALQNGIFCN
Cytochrome P450 2D6, sequence (P10635 whole entry): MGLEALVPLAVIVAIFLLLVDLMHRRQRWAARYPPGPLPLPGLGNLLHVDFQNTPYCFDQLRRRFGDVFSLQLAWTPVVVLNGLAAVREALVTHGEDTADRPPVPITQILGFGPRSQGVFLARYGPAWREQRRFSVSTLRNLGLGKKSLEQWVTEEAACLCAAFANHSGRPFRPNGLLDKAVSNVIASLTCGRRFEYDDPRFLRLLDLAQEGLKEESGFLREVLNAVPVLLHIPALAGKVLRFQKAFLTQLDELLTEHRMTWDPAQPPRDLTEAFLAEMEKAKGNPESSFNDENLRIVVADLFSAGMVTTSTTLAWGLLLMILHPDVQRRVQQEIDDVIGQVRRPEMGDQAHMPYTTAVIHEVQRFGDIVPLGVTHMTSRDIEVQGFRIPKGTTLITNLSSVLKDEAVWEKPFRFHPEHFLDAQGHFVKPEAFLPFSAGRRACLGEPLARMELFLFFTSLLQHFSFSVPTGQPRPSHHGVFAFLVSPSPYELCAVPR

With `O=C(Nc1ccc(Oc2ccc(F)cc2)cc1)[C@@H]1C[C@@H](Cc2ccc(F)cc2)CN1C(=O)Cn1nccn1` as the compound, how does the IC50 [1] read?
Its IC50 is 4.8 nM.

And the IC50 [2]?
Its IC50 is 21 nM.

What about the IC50 [3] of the same compound?
Its IC50 is > 10000 nM.

And the IC50 [4]?
Its IC50 is > 10000 nM.

What about the concentration at 4 h [5] of the same compound?
The concentration at 4 h was 23 µM.

And the concentration at 24 h [6]?
The concentration at 24 h was 2 µM.

And the IC50 (Cytochrome P450 2C9)?
Its IC50 is 17400 nM.

And the IC50 (Cytochrome P450 2D6)?
The IC50 was > 50000 nM.

What about the IC50 (Cytochrome P450 3A4) of the same compound?
Its IC50 is > 20000 nM.

What about the inhibition in vivo at 100 mg/kg [7] of the same compound?
Its inhibition in vivo at 100 mg/kg is 60%.

Which IC50 [1] does the source give for `O=C(Cc1cnc[nH]1)N[C@@H](COCc1ccccc1)C(=O)Nc1ccc(Oc2ccc(Cl)cc2)cc1` here?
Its IC50 is 32 nM.

What about the IC50 [2] of the same compound?
Its IC50 is 221 nM.

And the IC50 [3]?
The IC50 was > 10000 nM.

What about the IC50 [4] of the same compound?
The IC50 was > 10000 nM.

What about the metabolised at 0.5 h, 15 µM [8] of the same compound?
The metabolised at 0.5 h, 15 µM was 9%.

And the inhibition in vivo at 300 mg/kg [9]?
Its inhibition in vivo at 300 mg/kg is 45%.

What about the Activity (Mus musculus) of the same compound?
The Activity was “Non-toxic”.

What about the concentration at 1 h [10] of the same compound?
The concentration at 1 h was 11 µM.

What about the concentration at 4 h [11] of the same compound?
The concentration at 4 h was 11 µM.

Which IC50 [1] does the source give for `O=C(Cc1cnc[nH]1)N[C@@H](COCc1ccccc1)C(=O)Nc1ccc(Cc2ccccc2)cc1` here?
Its IC50 is > 10000 nM.

With `O=C(Cc1cnc[nH]1)N[C@@H](COCc1ccccc1)C(=O)Nc1ccc(Oc2ccccc2Cl)cc1` as the compound, how does the IC50 [1] read?
The IC50 was > 10000 nM.

Which IC50 [1] does the source give for `O=C(Nc1ccc(Oc2ccc(F)cc2)cc1)[C@@H]1CN(Cc2ccccc2)CCN1C(=O)Cc1cnc[nH]1` here?
Its IC50 is 84 nM.

What about the concentration at 4 h [5] of the same compound?
Its concentration at 4 h is 6.3 µM.

And the concentration at 24 h [6]?
The concentration at 24 h was 9.2 µM.

Which IC50 [1] does the source give for `O=C(Cc1cnc[nH]1)N[C@@H](CCCc1ccccc1)C(=O)Nc1ccc(Oc2ccccc2)cc1` here?
Its IC50 is 14 nM.

With `O=C(Nc1ccc(Oc2ccc(F)cc2)cc1)[C@@H]1C[C@@H](Cc2ccc(F)cc2)CN1C(=O)Cn1cncn1` as the compound, how does the IC50 [1] read?
The IC50 was 5.8 nM.

What about the IC50 [2] of the same compound?
The IC50 was 13 nM.

What about the IC50 [3] of the same compound?
Its IC50 is > 10000 nM.

What about the IC50 [4] of the same compound?
Its IC50 is > 10000 nM.

What about the concentration at 4 h [5] of the same compound?
The concentration at 4 h was 104 µM.

What about the metabolised at 0.5 h, 15 µM [8] of the same compound?
Its metabolised at 0.5 h, 15 µM is 8%.

What about the concentration at 24 h [6] of the same compound?
The concentration at 24 h was 18 µM.

And the IC50 (Cytochrome P450 2C9)?
The IC50 was 2190 nM.

And the IC50 (Cytochrome P450 2D6)?
Its IC50 is 7370 nM.

What about the IC50 (Cytochrome P450 3A4) of the same compound?
Its IC50 is 12600 nM.

With `O=C(N[C@@H](COCc1ccccc1)C(=O)Nc1ccc(Oc2ccccc2)cc1)c1cnc[nH]1` as the compound, how does the IC50 [1] read?
The IC50 was > 1000 nM.

With `O=C(Nc1ccc(Oc2ccc(F)cc2)cc1)[C@@H]1C[C@@H](c2ccccc2)CN1C(=O)Cn1cncn1` as the compound, how does the IC50 [1] read?
The IC50 was 492 nM.

With `O=C(Nc1ccc(Oc2ccc(F)cc2)cc1)[C@@H]1C[C@H](Cc2ccc(F)cc2)CN1C(=O)Cn1cncn1` as the compound, how does the IC50 [1] read?
Its IC50 is 48 nM.

What about the IC50 (Cytochrome P450 2C9) of the same compound?
Its IC50 is 1350 nM.

And the IC50 (Cytochrome P450 2D6)?
The IC50 was 3780 nM.

What about the IC50 (Cytochrome P450 3A4) of the same compound?
Its IC50 is > 20000 nM.

Which IC50 [1] does the source give for `O=C(Cc1cnc[nH]1)N[C@@H](COCc1ccccc1)C(=O)Nc1ccc(Oc2cccc(Cl)c2)cc1` here?
The IC50 was 96 nM.

With `O=C(Cc1c[nH]cn1)N[C@@H](COCc1ccccc1)C(=O)Nc1ccc(Oc2ccc(F)cc2)cc1` as the compound, how does the IC50 [1] read?
Its IC50 is 13 nM.

And the IC50 [2]?
Its IC50 is 284 nM.

What about the IC50 [3] of the same compound?
Its IC50 is > 10000 nM.

What about the IC50 [4] of the same compound?
The IC50 was > 10000 nM.

What about the concentration at 1 h [12] of the same compound?
The concentration at 1 h was 8 µM.

And the concentration at 4 h [13]?
The concentration at 4 h was 3 µM.

And the metabolised at 0.5 h, 15 µM [8]?
The metabolised at 0.5 h, 15 µM was 9%.

And the inhibition in vivo at 300 mg/kg [9]?
Its inhibition in vivo at 300 mg/kg is 54%.

What about the Activity (Mus musculus) of the same compound?
The Activity was “Non-toxic”.

For `O=C(Cc1c[nH]cn1)N[C@@H](COCc1ccccc1)C(=O)Nc1ccc(OCc2ccccc2)cc1`, which IC50 [1] is on record?
Its IC50 is 152 nM.

With `O=C(Cc1ccccc1F)N[C@@H](COCc1ccccc1)C(=O)Nc1ccc(Oc2ccccc2)cc1` as the compound, how does the IC50 [1] read?
Its IC50 is 500 nM.

For `O=C(Cc1cnc[nH]1)N[C@@H](COCc1ccccc1)C(=O)Nc1ccc(Nc2ccccc2)cc1`, which IC50 [1] is on record?
The IC50 was 743 nM.

With `O=C(Nc1ccc(Oc2ccc(F)cc2)cc1)[C@H]1C[C@H](Cc2ccc(F)cc2)CN1C(=O)Cn1ccnn1` as the compound, how does the IC50 [1] read?
The IC50 was > 1000 nM.

Which IC50 [1] does the source give for `CN(C(=O)Cc1c[nH]cn1)[C@@H](COCc1ccccc1)C(=O)Nc1ccc(Oc2ccccc2)cc1` here?
The IC50 was 181 nM.
